Key:
Format in all cases: functional
Settings in all cases: Homo sapiens
K562 = test: The concentration of compound required for 50% cell growth inhibition which was expressed in logarithmic form was measured on K-562 cell lines of Leukemia
Summary of the method: (§1)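 NCI 60-cell-line screen, sulforhodamine B assay. Cells grown in RPMI 1640 with 5% fetal bovine serum and 2 mM L-glutamine, seeded at 5000 to 40 000 cells/well, and incubated 24 h before drug. Drug exposure lasted 48 h. Cells were then TCA-fixed, stained with 0.4% (w/v) SRB in 1% acetic acid, and the stain solubilized in 10 mM Tris base for absorbance reading. GI50 taken from dose-response curves.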

HCT-15 = test: The concentration of compound required for 50% cell growth inhibition which was expressed in logarithmic form was measured on HCT-15 cell lines of colon cancer; summary of the method: as §1
SK-MEL-2 = test: The concentration of compound required for 50% cell growth inhibition which was expressed in logarithmic form was measured on SK-MEL-2 cell lines of Melanoma; summary of the method: as §1
HCC 2998 = test: The concentration of compound required for 50% cell growth inhibition which was expressed in logarithmic form was measured on HCC2998 cell lines of colon cancer; summary of the method: as §1
HCT-116 = test: The concentration of compound required for 50% cell growth inhibition which was expressed in logarithmic form was measured on […] cell lines of colon cancer; summary of the method: as §1
HT-29 = test: The concentration of compound required for 50% cell growth inhibition which was expressed in logarithmic form was measured on HT-29 cell lines of colon cancer; summary of the method: as §1
UACC-62 = test: The concentration of compound required for 50% cell growth inhibition which was expressed in logarithmic form was measured on UACC-62 cell lines of Melanoma; summary of the method: as §1
RPMI-8226 = test: The concentration of compound required for 50% cell growth inhibition which was expressed in logarithmic form was measured on RPMI-8226 cell lines of Leukemia; summary of the method: as §1
SW-620 = test: The concentration of compound required for 50% cell growth inhibition which was expressed in logarithmic form was measured on SW-620 cell lines of colon cancer; summary of the method: as §1
M14 = test: The concentration of compound required for 50% cell growth inhibition which was expressed in logarithmic form was measured on M14 cell lines of Melanoma; summary of the method: as §1
UACC-257 = test: The concentration of compound required for 50% cell growth inhibition which was expressed in logarithmic form was measured on UACC-257 cell lines of Melanoma; summary of the method: as §1
KM12 = test: The concentration of compound required for 50% cell growth inhibition which was expressed in logarithmic form was measured on KM12 cell lines of colon cancer; summary of the method: as §1
Malme-3M = test: The concentration of compound required for 50% cell growth inhibition which was expressed in logarithmic form was measured on MALME-3M cell lines of Melanoma; summary of the method: as §1
SK-MEL-28 = test: The concentration of compound required for 50% cell growth inhibition which was expressed in logarithmic form was measured on SK-MEL-28 cell lines of Melanoma; summary of the method: as §1
MOLT-4 = test: The concentration of compound required for 50% cell growth inhibition which was expressed in logarithmic form was measured on MOLT-4 cell lines of Leukemia; summary of the method: as §1
SK-MEL-5 = test: The concentration of compound required for 50% cell growth inhibition which was expressed in logarithmic form was measured on SK-MEL-5 cell lines of Melanoma; summary of the method: as §1
HL-60 = test: The concentration of compound required for 50% cell growth inhibition which was expressed in logarithmic form was measured on HL-60(TB) cell lines of Leukemia
Summary of the method: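 NCI 60-line screen, sulforhodamine B read-out. Lines grown in RPMI 1640 with 5% fetal bovine serum and 2 mM L-glutamine, seeded at 5000–40 000 cells/well and left 24 h before drug. Drug exposure 48 h, then TCA fixation, 0.4% (w/v) SRB staining in 1% acetic acid, solubilization in 10 mM unbuffered Tris base and absorbance reading. GI50 reported as log value.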

CCRF-CEM = test: The concentration of compound required for 50% cell growth inhibition which was expressed in logarithmic form was measured on CCRF-CEM cell lines of Leukemia; summary of the method: as §1
COLO 205 = test: The concentration of compound required for 50% cell growth inhibition which was expressed in logarithmic form was measured on COLO 205 cell lines of colon cancer; summary of the method: as §1

| SMILES | GI50 (K562) | GI50 (HCT-15) | GI50 (SK-MEL-2) | GI50 (HCC 2998) | GI50 (HCT-116) | GI50 (HT-29) | GI50 (UACC-62) | GI50 (RPMI-8226) | GI50 (SW-620) | GI50 (M14) | GI50 (UACC-257) | GI50 (KM12) | GI50 (Malme-3M) | GI50 (SK-MEL-28) | GI50 (MOLT-4) | GI50 (SK-MEL-5) | GI50 (HL-60) | GI50 (CCRF-CEM) | GI50 (COLO 205) |
| --- | --- | --- | --- | --- | --- | --- | --- | --- | --- | --- | --- | --- | --- | --- | --- | --- | --- | --- | --- |
| CN(CCNc1ccc2ncn3c4ccccc4c(=O)c1c23)CCNc1ccc2ncn3c4ccccc4c(=O)c1c23 | 28200 nM | 27500 nM | 27500 nM | 25100 nM | 2240 nM | 4370 nM | 21900 nM | 28200 nM | 11200 nM | 4070 nM | 8130 nM | 2690 nM | 13200 nM | 2820 nM | 58900 nM | 5890 nM | > 100000 nM | 95500 nM | 22400 nM |
| CN(CCCNc1ccc2ncn3c4ccccc4c(=O)c1c23)CCCNc1ccc2ncn3c4ccccc4c(=O)c1c23 | < 10 nM | 316 nM | 13800 nM | 93.3 nM | < 10 nM | 16.6 nM | 8130 nM | 145 nM | < 10 nM | > 100000 nM | > 100000 nM | 295 nM | 776 nM | > 100000 nM | < 10 nM | 12900 nM | 44.7 nM | < 10 nM | 501 nM |
| CN(CCCN)CCCNc1ccc2ncn3c4ccccc4c(=O)c1c23 | 813 nM | 3470 nM | 1450 nM | 1350 nM | 661 nM | 631 nM | 1620 nM | 1150 nM | 631 nM | 1780 nM | 1780 nM | 1070 nM | 1620 nM | 1550 nM | 355 nM | 1550 nM | 282 nM | 347 nM | 1150 nM |
| CN(CCCNc1ccc2ncn3c4ccccc4c(=O)c1c23)CCCNc1ccc2ncn3c4ccc(C(C)(C)C)cc4c(=O)c1c23 | 724 nM | 1780 nM | 1580 nM | 1700 nM | 1230 nM | 1580 nM | 1910 nM | 2880 nM | 1290 nM | 2040 nM | 1450 nM | 1550 nM | 1740 nM | 1820 nM | 3090 nM | 1700 nM | 4790 nM | 6920 nM | 1740 nM |
| CN(CCCNc1ccc2ncn3c4ccccc4c(=O)c1c23)CCCNc1ccc2nnn3c4ccccc4c(=O)c1c23 | 17800 nM | 47.9 nM | 51300 nM |  | < 10 nM | < 10 nM | 38000 nM |  | < 10 nM | > 100000 nM | > 100000 nM | 30.9 nM | 12000 nM | 44700 nM | > 100000 nM | 17000 nM | 10200 nM | 5010 nM | 372 nM |
